ChEMBL document CHEMBL4371057, “Hydroxamic Acid Inhibitors Provide Cross-Species Inhibition of Plasmodium M1 and M17 Aminopeptidases” (J Med Chem, 2019)

Key:
Plasmodium falciparum [1] = experiment: Antimalarial activity against Plasmodium falciparum 3D7 after 72 hrs by DAPI staining-based confocal imaging analysis; type: functional, organism-based; settings: 3D7, 72 h
Procedure, shortened: (§1)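 Exposed to a 16-point dose series (40 μM to 0.4 nM final, 0.4% DMSO) for 72 h at 37 °C in 90% N2/5% CO2/5% O2. DAPI-stained and imaged confocally. Two biological replicates, each with two technical repeats.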

Plasmodium falciparum [2] = experiment: Antimalarial activity against Plasmodium falciparum Dd2 after 72 hrs by DAPI staining-based confocal imaging analysis; type: functional, organism-based; procedure, shortened: as §1
[3] = Growth inhibition of HEK293 cells at 10 uM after 72 hrs by resazurin dye based assay relative to control; type: cell-based; settings: human, read-out: GI
Procedure, shortened: (§2)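 HEK293 cells kept in DMEM with 10% FBS. Exposed to compounds for 72 h at 37 °C, 5% CO2, using the same dilution scheme as the parasite assay (top 40 μM). Medium then replaced with 44 μM resazurin, and fluorescence (530/595 nm) read after 5–6 h.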

[4] = Cytotoxicity against HEK293 cells after 72 hrs by resazurin dye based assay; type: cell-based; settings: human; procedure, shortened: as §2
[5] = Growth inhibition of HEK293 cells at 40 uM after 72 hrs by resazurin dye based assay relative to control; type: cell-based; settings: human, read-out: GI; procedure, shortened: as §2
[6] = Selectivity index, ratio of CC50 for HEK293 cells to IC50 for Plasmodium falciparum 3D7; type: toxicity; settings: human, read-out: Ratio CC50/IC50
[7] = Inhibition of Plasmodium falciparum C-terminal His6-tagged M1 aminopeptidase (195 to 1085 residues) expressed in Escherichia coli BL21(DE3) preincubated for 20 mins followed by L-leucine-7-amido-4-methylcoumarin addition by Morrison equation analysis
Procedure, shortened: (§3)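 Recombinant enzymes (Ni-NTA then size exclusion) were preincubated 20 min with inhibitor in 100 mM Tris-HCl pH 8.0, with 2 mM CoCl2 for Pf-M17 and 1 mM for Pv-M17. Leu-AMC substrate: 20 μM (Pf-M1), 40 μM (Pv-M1), 10 μM (both M17). Read at 37 °C, 355/460 nm, to steady-state velocity. Ki from a Morrison tight-binding fit; biological triplicate from three protein preparations.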

[8] = Inhibition of Plasmodium vivax C-terminal His6-tagged M1 aminopeptidase (195 to 1097 residues) expressed in Escherichia coli BL21(DE3) preincubated for 20 mins followed by L-leucine-7-amido-4-methylcoumarin addition by Morrison equation analysis; procedure, shortened: as §3
[9] = Inhibition of Plasmodium falciparum C-terminal His6-tagged M17 aminopeptidase (85 to 605 residues) expressed in Escherichia coli BL21(DE3) preincubated for 20 mins followed by L-leucine-7-amido-4-methylcoumarin addition by Morrison equation analysis; procedure, shortened: as §3
[10] = Inhibition of Plasmodium vivax C-terminal His6-tagged M17 aminopeptidase (203 to 621 residues) expressed in Escherichia coli BL21(DE3) preincubated for 20 mins followed by L-leucine-7-amido-4-methylcoumarin addition by Morrison equation analysis; procedure, shortened: as §3
[11] = Selectivity ratio of Ki for Plasmodium falciparum C-terminal His6-tagged M1 aminopeptidase (195 to 1085 residues) expressed in Escherichia coli BL21(DE3) to Ki for Plasmodium vivax C-terminal His6-tagged M1 aminopeptidase (195 to 1097 residues) expressed in Escherichia coli BL21(DE3)
[12] = Plasmodium falciparum, Dd2, 72 h, read-out: IC50

SMILES | IC50 (Plasmodium falciparum [1]) [nM] | IC50 (Plasmodium falciparum [2]; [12]) [nM] | inhibition at 72 h, 10 µM [3] [%] | CC50 at 72 h [4] [nM] | inhibition at 72 h, 40 µM [5] [%] | selectivity ratio [6] | IC50 (Plasmodium falciparum [2]) | Ki [7] [nM] | Ki [8] [nM] | Ki [9] [nM] | Ki [10] [nM] | Ratio Ki [11]
C[C@H]1[C@@H](O)O[C@@H]2O[C@@]3(C)CC[C@H]4[C@H](C)CC[C@@H]1[C@@]24OO3 [ARTENIMOL] | 0.5 | 0.4 | 31 |  |  |  |  |  |  |  |  | 
COc1ccc(C[C@H](N)C(=O)N[C@H]2[C@@H](O)[C@H](n3cnc4c(N(C)C)ncnc43)O[C@@H]2CO)cc1 [PUROMYCIN] | 111 | 107 | 105 | 500 | 105 | 4.5 |  |  |  |  |  | 
CCc1nc(N)nc(N)c1-c1ccc(Cl)cc1 [PYRIMETHAMINE] | 5.1 |  | 34.4 | ≥ 20000 | 53.7 | ≥ 1960 | Not Active |  |  |  |  | 
O=C(CC1CCCCC1)NC(C(=O)NO)c1ccc(-c2cc(F)c(F)c(F)c2)cc1 (centres undefined) |  |  |  |  |  |  |  | 812 | 13.2 | 288 | 148 | 10
O=C(NC(C(=O)NO)c1ccc(-c2cc(F)c(F)c(F)c2)cc1)C1CCOCC1 (centres undefined) |  |  |  |  |  |  |  | 431 | 159 | 290 | 494 | 10
O=C(CC(F)(F)F)NC(C(=O)NO)c1ccc(-c2cc(F)c(F)c(F)c2)cc1 (centres undefined) |  |  |  |  |  |  |  | 537 | 149 | 999 | 1050 | 10
O=C(N[C@@H](C(=O)NO)c1ccc(-c2cc(F)c(F)c(F)c2)cc1)[C@@H](F)C(F)(F)F (racemic) |  |  |  |  |  |  |  | 257 | 11.2 | 814 | 382 | 10
C[C@H]1[C@H](OC(=O)CCC(=O)O)O[C@@H]2O[C@@]3(C)CC[C@H]4[C@H](C)CC[C@@H]1[C@@]24OO3 [ARTESUNATE] | 1.6 | 1 | 42.3 |  |  |  |  |  |  |  |  | 
O=C(CC1CCCC1)NC(C(=O)NO)c1ccc(-c2cc(F)c(F)c(F)c2)cc1 (centres undefined) | 168 | 125 | 3.1 |  | -1 |  |  | 216 | 7.58 | 138 | 211 | 28.5
CC(C)(C)C(=O)NC(C(=O)NO)c1ccc(-c2cc(F)c(F)c(F)c2)cc1 (centres undefined) | 83.1 | 81.7 | 1.1 | ≥ 20000 | 80.7 | ≥ 241 |  | 331 | 14.1 | 147 | 74.8 | 10
CC(C)C(=O)NC(C(=O)NO)c1ccc(-c2cc(F)c(F)c(F)c2)cc1 (centres undefined) |  |  |  |  |  |  |  | 417 | 38.9 | 426 | 325 | 10
O=C(CC1CCC1)NC(C(=O)NO)c1ccc(-c2cc(F)c(F)c(F)c2)cc1 (centres undefined) | 55.4 | 29.2 | 6.3 |  | 5.6 |  |  | 177 | 2.85 | 306 | 75.6 | 62.1
O=C(CC1CC1)NC(C(=O)NO)c1ccc(-c2cc(F)c(F)c(F)c2)cc1 (centres undefined) | 136 | 109 | 6.4 |  | 37.6 |  |  | 202 | 17.9 | 270 | 303 | 10
O=C(NC(C(=O)NO)c1ccc(-c2cc(F)c(F)c(F)c2)cc1)C1CCCC1 (centres undefined) |  |  |  |  |  |  |  | 285 | 13.1 | 300 | 336 | 10
O=C(NC(C(=O)NO)c1ccc(-c2cc(F)c(F)c(F)c2)cc1)C1CCC1 (centres undefined) | 126 | 120 | 6 |  | 48.2 | ≥ 158 |  | 236 | 29.8 | 185 | 371 | 10
CCN(CC)CCCC(C)Nc1ccnc2cc(Cl)ccc12 (centres undefined) [CHLOROQUINE] |  |  | 17.3 | ≥ 20000 | 57 |  |  |  |  |  |  | 
O=C(NO)[C@@H](NC(=O)[C@@H](F)C(F)(F)F)c1ccc(-c2cc(F)c(F)c(F)c2)cc1 (racemic) |  |  |  |  |  |  |  | 1490 | 211 | 2190 | 1240 | 10
O=C(NC(C(=O)NO)c1ccc(-c2cc(F)c(F)c(F)c2)cc1)C1CCCCC1 (centres undefined) |  |  |  |  |  |  |  | 818 | 37.6 | 195 | 178 | 10
O=C(NO)C(NC(=O)C(F)(F)C(F)(F)F)c1ccc(-c2cc(F)c(F)c(F)c2)cc1 (centres undefined) |  |  |  |  |  |  |  | 815 | 90 | 200 | 97.5 | 10
O=C(NC(C(=O)NO)c1ccc(-c2cc(F)c(F)c(F)c2)cc1)C1CC1 (centres undefined) |  |  |  |  |  |  |  | 532 | 90.6 | 492 | 572 | 10
O=C(CC1CC2CCC1C2)NC(C(=O)NO)c1ccc(-c2cc(F)c(F)c(F)c2)cc1 (centres undefined) | 220 | 120 | 0.6 |  | 19.7 |  |  | 136 | 12.7 | 127 | 93.1 | 10
CCC(=O)NC(C(=O)NO)c1ccc(-c2cc(F)c(F)c(F)c2)cc1 (centres undefined) |  |  |  |  |  |  |  | 913 | 66.3 | 158 | 108 | 10
COc1ccc2nc3cc(Cl)ccc3c(Nc3cc(CN4CCCC4)c(O)c(CN4CCCC4)c3)c2n1 [PYRONARIDINE] | 7 | 7.9 | 102 | 3550 | 95.6 | 507 |  |  |  |  |  | 
